Screens (PubChem BioAssay)
Many of the other results were omitted from the sample, so hits are more common in it than they were.
PfG6PD inh: PfG6PD (Plasmodium falciparum) enzyme inhibition; inhibition, % at 20 µM; PfGluPho enzyme, NADPH resazurin-diaphorase fluorescence; 350,000 compounds, 0.78% hits;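 active means inhibition reaching at least a set limit at 20 µM in the primary screen, cut at about 59% in these data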
Redox H2O2 prof: compounds producing H2O2 with reducing agent – biochemical, NIH compound library profiling, artefact control for MLSCN library redox annotation, primary screen. DTT-dependent redox cycling H2O2, phenol red/HRP absorbance; 100% = 100 µM peroxide control, 0% = buffer. activation, % at 10 µM. 200,000 compounds, 0.03% hits;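 active means activation of at least 50% relative to the plate's high and low controls in the primary single-dose screen; inactive means activation below 50%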;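 further: compound incubated with DTT at 0.8 mM final as the reducing agent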
Diaphorase act: diaphorase activation or chemical reduction counter-screen. Diaphorase/resazurin coupled assay, resorufin fluorescence, 16 min; hits give high values; 1 = vehicle wells, 0 = NADH-free wells. activation factor at 20 µM. 190,000 compounds, 0.005% hits;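 active means diaphorase activity raised at least twofold by the compound at 20 µM; inactive means activation factor below 2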
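Material: purified diaphorase enzyme from Clostridium kluyveri / Medium: HEPES pH 7.4 buffer with MgCl2 and Tween 20 / Schedule: enzyme reaction of 16 min at room temperature / Measured by: resorufin fluorescence, excitation 544 nm, emission 590 nm / Evaluation: rise in resorufin formation, marking diaphorase activation or chemical reduction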
G6PDH CS: L. mesenteroides G6PDH inhibition counter-screen; 200,000 compounds, 0.12% hits; inhibition, % at 5 µM; Purified L. mesenteroides G6PDH, diaphorase/resazurin coupled fluorescence, 45 min
L major viab: Leishmania major promastigote growth inhibition | Leishmania major promastigotes, resazurin fluorescence viability | inhibition, % at 10 µM | 200,000 compounds, 9% hits;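 further: promastigotes grown with compound for 44 hours at 28 °C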
Diaphorase inh: diaphorase inhibition or chemical oxidation counter-screen; inhibition, % at 20 µM; diaphorase resazurin-to-resorufin fluorescence, NADH, 16 min; bacterial (C. kluyveri) enzyme, not human; 190,000 compounds, 0.69% hits;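 active means primary screen inhibition at 20 µM above a set limit, cut at about 50% in these data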
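Assay system – diaphorase enzyme from Clostridium kluyveri · Amount – diaphorase 0.14 U/mL (working solution) · Times – reaction incubation of 16 min at room temperature · Controls – No-NADH positive control and DMSO neutral control · Signal – resorufin fluorescence 544/590 nm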
Numbers stand for hits. Unless noted, no stated cut-off is given here; in the data, active means inhibition above about 50%; inactive means the rest.

Screening O=C(CCSc1nc(-c2ccco2)cc(C(F)(F)F)n1)N1CCCc2ccccc21 returned PfG6PD inh inactive, Redox H2O2 prof inactive, Diaphorase act inactive, G6PDH CS inactive, L major viab 76 and Diaphorase inh inactive.
`CC(C)(C)n1nnnc1C(c1cccs1)N(Cc1ccc(Cl)cc1)CC1CCCO1` (stereo not given) gave PfG6PD inh inactive, Redox H2O2 prof inactive, Diaphorase act inactive, G6PDH CS inactive, L major viab inactive and Diaphorase inh inactive.
`Cc1ccc(OCCCCNC2CCCCC2)c(C)c1` gave PfG6PD inh inactive, Redox H2O2 prof inactive, Diaphorase act inactive, G6PDH CS inactive, L major viab 94 and Diaphorase inh inactive.
For O=c1oc2ccc3ccccc3c2cc1-c1nc2ccccc2o1 the results were PfG6PD inh inactive, Redox H2O2 prof inactive and L major viab 100.
Screening Cc1cccc(NC(=O)c2cccc([N+](=O)[O-])c2O)c1C returned PfG6PD inh inactive.
CCCC1(CC)C(=O)NC(=O)N=C1N (stereo not given) was read as PfG6PD inh inactive.
CCOC(=O)N(O)c1ccc(C=Cc2ccccc2)cc1 was read as PfG6PD inh inactive.
For O=C(Nc1cccc(S(=O)(=O)N2CCOCC2)c1)c1cn(-c2ccccc2)nc1-c1ccc(F)cc1 the results were PfG6PD inh inactive, Redox H2O2 prof inactive, Diaphorase act inactive, G6PDH CS inactive, L major viab 99 and Diaphorase inh inactive.
CCN(CC(O)COCc1ccc(Cl)cc1)C1CCCCC1 (stereo not given) was read as PfG6PD inh inactive, Redox H2O2 prof inactive, Diaphorase act inactive, G6PDH CS inactive, L major viab 68.1 and Diaphorase inh inactive.
For CN1CCN(c2ccc(Cl)cc2NC(=O)c2ccc(S(=O)(=O)N3CCCCCC3)cc2)CC1 the results were PfG6PD inh inactive, Redox H2O2 prof inactive, Diaphorase act inactive, G6PDH CS inactive, L major viab 88 and Diaphorase inh inactive.
For CCc1cc(C(=O)OC)c(NC(=O)C2CC(=O)NN2Cc2ccccc2)s1 (stereo not given) the results were PfG6PD inh inactive, Redox H2O2 prof inactive, Diaphorase act inactive, G6PDH CS inactive, L major viab 99 and Diaphorase inh inactive.
`CN1CCC(N(C)C(=S)Nc2ccc(SC(F)F)cc2)CC1` gave PfG6PD inh inactive, Redox H2O2 prof inactive, Diaphorase act inactive, G6PDH CS inactive, L major viab 76 and Diaphorase inh inactive.
`CCOC(=O)C1CCCN(C(=O)c2sc3nc(-c4ccc(OC)cc4)cn3c2C)C1` (stereo not given) gave PfG6PD inh inactive, Redox H2O2 prof inactive, Diaphorase act inactive, G6PDH CS inactive, L major viab 100 and Diaphorase inh inactive.
`COc1ccc(-c2cc(C(F)F)n3ncc(C(=O)N4CCN(C)CC4)c3n2)cc1` gave PfG6PD inh inactive, Redox H2O2 prof inactive, Diaphorase act inactive, G6PDH CS inactive, L major viab 98 and Diaphorase inh inactive.
`CCOc1ccccc1N1CCN(C(=O)c2cc3c(s2)CCC3)CC1` gave PfG6PD inh inactive, Redox H2O2 prof inactive, Diaphorase act inactive, G6PDH CS inactive, L major viab 68 and Diaphorase inh inactive.
`O=C(CSc1nc2ccccc2[nH]1)NC1CCCC1` gave PfG6PD inh inactive, Redox H2O2 prof inactive, Diaphorase act inactive, G6PDH CS inactive, L major viab inactive and Diaphorase inh inactive.
`Cc1nc(NC(=O)/C=C/c2ccco2)sc1C` gave PfG6PD inh inactive, Redox H2O2 prof inactive, Diaphorase act inactive, G6PDH CS inactive, L major viab inactive and Diaphorase inh inactive.
Screening O=C(COC(=O)/C=C/c1ccc(Cl)cc1)Nc1ccc2c(c1)OCCO2 returned PfG6PD inh inactive, Redox H2O2 prof inactive, Diaphorase act inactive, G6PDH CS inactive, L major viab 51 and Diaphorase inh inactive.
Screening CNC(=O)c1cc(C(=O)c2ccc(Cl)cc2)c[nH]1 returned PfG6PD inh inactive.
Screening CCCSC1=C(C#N)C(c2cc(OC)ccc2OC)CC(=O)N1 (stereo not given) returned PfG6PD inh inactive, Redox H2O2 prof inactive, Diaphorase act inactive, G6PDH CS inactive, L major viab inactive and Diaphorase inh inactive.
For O=C(NCCCN1CCOCC1)c1ccc(Cl)c([N+](=O)[O-])c1 the results were PfG6PD inh inactive.
`CCCc1cc(C(=O)Nc2cc(C)ccc2O)no1` gave PfG6PD inh inactive.
For CCC1(C)Cc2c(sc3nnn(Cc4ccccc4Cl)c(=O)c23)CO1 (stereo not given) the results were PfG6PD inh inactive, Redox H2O2 prof inactive, Diaphorase act inactive, G6PDH CS inactive, L major viab inactive and Diaphorase inh 57.
`CCN(C1CCCCC1)S(=O)(=O)CCNC(=O)c1ccc(OC)cc1` gave PfG6PD inh inactive.
Screening O=C(COC(=O)/C=C/c1ccccc1)Nc1ccc2c(c1)OCCO2 returned PfG6PD inh inactive.
`COc1cc(-c2ccc(NC(C)=O)c(OC)c2)ccc1NC(C)=O` gave PfG6PD inh inactive.
Fc1cccc(-c2cc3nc4c(c(NCc5ccco5)n3n2)CCCC4)c1 was read as PfG6PD inh inactive, Redox H2O2 prof inactive, Diaphorase act inactive, G6PDH CS inactive, L major viab 86.7 and Diaphorase inh inactive.
`COc1ccccc1CN(C(=O)CCl)C(C(=O)NC1CCCCC1)c1ccncc1` (stereo not given) gave PfG6PD inh inactive, Redox H2O2 prof inactive, Diaphorase act inactive, G6PDH CS inactive, L major viab 61 and Diaphorase inh inactive.
For CCCCN1C(=N)N([C@@H](CCC)CN2CCC[C@H]2CN2C(N)=NC[C@H]2C(C)C)C[C@H]1[C@H](C)CC the results were PfG6PD inh inactive.
Screening COC(=O)[C@]1(C)N[C@H](CN(C)C(=O)C2CCCCC2)[C@@H]2C(=O)N(C)C(=O)[C@@H]21 returned PfG6PD inh inactive.
